A short description of data set [1]: Cytotoxicity against human MT4 cells. It is filed as cell-based.
For data set [2], the system named is Human immunodeficiency virus 1. The experiment in a line: Antiviral activity against HIV1 infected in human MT4 cells assessed as virus-induced cytopathic effect by MTT assay. In kind it is functional, organism-based. The following applies: Human immunodeficiency virus 1, MT4.
Data set [3] in a line: Inhibition of recombinant His6-tagged HIV-1 integrase binding to FLAG-tagged LEDGF/p75 (unknown origin) interaction expressed in Escherichia coli BL21(DE3) at 20 uM treated 30 mins before LEDGF/p75 addition measured after 60 mins by quench assay. Summed up:
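Emission-quench counter-screen run like the IN–LEDGF/p75 AlphaScreen, with FLAG-tagged GST (500 nM final) instead of both proteins. Same buffer, Ni-chelate donor and anti-FLAG acceptor beads, 1 h at 30 °C, acceptor emission read. Reported as percent inhibition at a single compound concentration.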

Data set [4] concerns the target T1, Human immunodeficiency virus type 1 integrase (Human immunodeficiency virus 1, UniProt Q7ZJM1). Description: Inhibition of recombinant His6-tagged HIV-1 integrase 3' strand transfer activity.
The target of data set [5] is T1, Human immunodeficiency virus type 1 integrase. The experiment in a line: Inhibition of recombinant His6-tagged HIV-1 integrase 3' processing activity.
Data set [6] can be described thus: Inhibition of recombinant His6-tagged HIV-1 integrase binding to FLAG-tagged LEDGF/p75 (unknown origin) interaction expressed in Escherichia coli BL21(DE3) treated 30 mins before LEDGF/p75 addition measured after 60 mins by AlphaScreen assay. The gist of the method:
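His6-IN (300 nM final) with compound for 30 min at 4 °C. FLAG-LEDGF/p75 (300 nM final) added for 60 min at 4 °C. Ni-chelate donor and anti-FLAG acceptor beads added, 1 h at 30 °C, light exposure minimized. Acceptor emission read. IC50 is the 50% inhibition of the interaction.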

Where only a bound is given, the exact number is not on record here.

T1 sequence (Q7ZJM1 whole entry): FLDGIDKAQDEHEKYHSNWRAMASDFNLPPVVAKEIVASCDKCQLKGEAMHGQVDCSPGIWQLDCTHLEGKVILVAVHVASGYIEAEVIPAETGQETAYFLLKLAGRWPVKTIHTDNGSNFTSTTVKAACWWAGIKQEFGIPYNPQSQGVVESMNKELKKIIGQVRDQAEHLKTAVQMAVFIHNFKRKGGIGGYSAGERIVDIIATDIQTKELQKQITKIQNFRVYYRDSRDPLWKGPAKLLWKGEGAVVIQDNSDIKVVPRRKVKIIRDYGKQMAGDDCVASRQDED

For orientation: CC50 means the concentration that lowers cell viability or growth by half. For orientation: EC50 means the concentration needed to bring the measured effect to its halfway point. Usually inhibition stands for the percentage by which the read-out fell short of the control. By IC50 is commonly meant the concentration that gives 50% inhibition. As for `O=C(Nc1ccccc1O)c1nc[nH]c1C(=O)N1CCC(O)CC1`, in data set [1], the CC50 was greater than 20 µM. Also, the EC50 in data set [2] was greater than 20 µM. In data set [3], the inhibition is less than 50%. Besides, the IC50 in data set [4], in data set [5] and in data set [6] was greater than 20 µM in each case.

As for `O=C(Nc1ccccc1)c1nc[nH]c1C(=O)O`, in data set [1], the CC50 is greater than 20 µM. In data set [2], the EC50 is greater than 20 µM. Besides, the inhibition in data set [3] is less than 50%. The IC50 in data set [4] is greater than 20 µM; in data set [5], greater than 20 µM; in data set [6], 6 µM.

The compound `O=C(Nc1ccc([N+](=O)[O-])cc1)c1nc[nH]c1C(=O)O` registered a CC50 in data set [1] greater than 20 µM. In data set [2], the EC50 is greater than 20 µM. The inhibition in data set [3] was less than 50%. In addition, the figures for the IC50 in data set [4], in data set [5] and in data set [6] were greater than 20 µM, greater than 20 µM and 5.3 µM, respectively.

Regarding `Nc1ccc(NC(=O)c2nc[nH]c2C(=O)O)cc1`, the CC50 in data set [1] was greater than 20 µM. In addition, the EC50 in data set [2] was greater than 20 µM. In data set [3], the inhibition was less than 50%. Moreover, the values for the IC50 in data set [4], in data set [5] and in data set [6] were greater than 20 µM, greater than 20 µM and 1 µM, respectively.

Turning to `O=C(Nc1ccccn1)c1nc[nH]c1C(=O)O`, the CC50 in data set [1] is greater than 20 µM. Further, in data set [2], the EC50 was greater than 20 µM. Further, the inhibition in data set [3] was less than 50%. Further, the IC50 is greater than 20 µM in data set [4], greater than 20 µM in data set [5] and 13 µM in data set [6].

The compound `O=C(NCc1ccc(F)cc1)c1nc[nH]c1C(=O)O` gave a CC50 in data set [1] greater than 20 µM. In addition, the EC50 in data set [2] is greater than 20 µM. Further, in data set [3], the inhibition was less than 50%. Besides, the IC50 in data set [4], in data set [5] and in data set [6] was greater than 20 µM in each case.

Turning to `O=C(Nc1ccccn1)c1nc[nH]c1C(=O)N1CCNCC1`, the CC50 in data set [1] was greater than 20 µM. In data set [2], the EC50 is greater than 20 µM. In addition, the inhibition in data set [3] is less than 50%. In addition, the IC50 in data set [4], in data set [5] and in data set [6] was greater than 20 µM throughout.

In data set [1], `COC(=O)c1[nH]cnc1C(=O)Nc1ccc(F)cc1` yielded a CC50 greater than 20 µM. Also, the EC50 in data set [2] is greater than 20 µM. Further, in data set [3], the inhibition is less than 50%. The IC50 in data set [4], in data set [5] and in data set [6] was greater than 20 µM in each case.

As for `CNC(=O)c1[nH]cnc1C(=O)Nc1ccccn1`, the CC50 in data set [1] was greater than 20 µM. Also, the EC50 in data set [2] was greater than 20 µM. In addition, the inhibition in data set [3] is less than 50%. Further, the IC50 in data set [4], in data set [5] and in data set [6] was greater than 20 µM in each case.

Turning to `O=C(Nc1ccccn1)c1nc[nH]c1C(=O)N1CCOCC1`, the CC50 in data set [1] is greater than 20 µM. In addition, the EC50 in data set [2] was greater than 20 µM. Further, the inhibition in data set [3] is less than 50%. For the same compound, the IC50 in data set [4], in data set [5] and in data set [6] was greater than 20 µM throughout.

For the compound `NNC(=O)c1[nH]cnc1C(=O)Nc1ccccn1`, the CC50 in data set [1] is greater than 20 µM. For the same compound, the EC50 in data set [2] was greater than 20 µM. Further, in data set [3], the inhibition was less than 50%. The IC50 is greater than 20 µM in data set [4], greater than 20 µM in data set [5] and 0.4 µM in data set [6].

In data set [1], `Cc1ccc(NC(=O)c2[nH]cnc2C(=O)NN)cc1` had a CC50 greater than 20 µM. Besides, the EC50 in data set [2] was greater than 20 µM. The inhibition in data set [3] was less than 50%. Further, the IC50 in data set [4] was greater than 20 µM; in data set [5], greater than 20 µM; in data set [6], 16 µM.

In data set [1], `O=C(Nc1ccccc1O)c1nc[nH]c1C(=O)N1CCOCC1` came in with a CC50 greater than 20 µM. Further, in data set [2], the EC50 was greater than 20 µM. Moreover, the inhibition in data set [3] was less than 50%. Besides, the IC50 in data set [4], in data set [5] and in data set [6] was greater than 20 µM each time.

In turn, `O=C(Nc1ccccn1)c1nc[nH]c1C(=O)N1CCC(O)CC1` showed a CC50 in data set [1] greater than 20 µM. Also, the EC50 in data set [2] is greater than 20 µM. Besides, the inhibition in data set [3] is less than 50%. Also, the IC50 in data set [4], in data set [5] and in data set [6] was greater than 20 µM each time.

As for `O=C(Nc1ccc(F)cc1)c1nc[nH]c1C(=O)O`, the CC50 in data set [1] is greater than 20 µM. Also, the EC50 in data set [2] is greater than 20 µM. Besides, the inhibition in data set [3] is less than 50%. Besides, the IC50 in data set [4] was greater than 20 µM; in data set [5] it was greater than 20 µM; in data set [6] it was 10 µM.

In data set [1], `O=C(Nc1ccccc1O)c1nc[nH]c1C(=O)N1CCNCC1` displayed a CC50 greater than 20 µM. Moreover, the EC50 in data set [2] was greater than 20 µM. Moreover, the inhibition in data set [3] was less than 50%. Moreover, the IC50 in data set [4], in data set [5] and in data set [6] was greater than 20 µM throughout.

For the origin of these results see ChEMBL document CHEMBL2417400, “Discovery of a novel 5-carbonyl-1H-imidazole-4-carboxamide class of inhibitors of the HIV-1 integrase-LEDGF/p75 interaction” (Bioorg Med Chem, 2013).
